Test [1] addresses Integrin alpha-IIb/beta-3 (Homo sapiens, UniProt P05106+P08514). Description: Displacement of biotinylated fibrinogen from human glycoprotein 2b/3a receptor after 2 hrs by chemiluminescence assay. The class given is protein-complex assay. Summed up:
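Solid-phase competitive binding: purified human GPIIb/IIIa coated overnight at 4 °C in Tris buffer pH 7.4 with 1 mM Ca2+, Mg2+, Mn2+; blocked with 1% BSA. Serially diluted inhibitor plus biotinylated human fibrinogen, 2 h rt; peroxidase anti-biotin antibody 1 h, chemiluminescent read.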

Test [2] has as its target Trypsin (Homo sapiens, UniProt P07477+P07478+P35030). Description: Inhibition of trypsin (unknown origin) using S-2222 as substrate incubated for 15 mins prior to substrate addition measured every 10 secs by spectrophotometric analysis. The test is classed as protein assay. In outline:
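Trypsin at 0.5 nkat/mL final with S-2222 at 50 and 100 µM final. Inhibitor 0.5–100 µM, diluted from 10 mM DMSO stocks, preincubated 15 min at 25 °C with enzyme in HBSA buffer before substrate; absorbance at 405 nm every 10 s. Triplicate at three inhibitor and two substrate levels; Ki from initial rates (Cheng–Prusoff), averaged.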

In test [3] the target is Prothrombin (Homo sapiens, UniProt P00734). Description: Inhibition of thrombin (unknown origin) using S-2238 as substrate incubated for 15 mins prior to substrate addition measured every 10 secs by spectrophotometric analysis.
For test [4], the target named is Coagulation factor X (Homo sapiens, UniProt P00742). Description: Inhibition of F10a (unknown origin) using S-2222 as substrate incubated for 15 mins prior to substrate addition measured every 10 secs by spectrophotometric analysis. In outline: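 Inhibitor 0.5–100 µM (from 10 mM DMSO stocks) preincubated with enzyme in HBSA buffer 15 min, 25 °C; A405 read every 10 s. Triplicate, three inhibitor × two substrate concentrations; Ki from initial linear rates via Cheng–Prusoff, averaged.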
Sequence of Coagulation factor X (P00742 41-179 limits assumed): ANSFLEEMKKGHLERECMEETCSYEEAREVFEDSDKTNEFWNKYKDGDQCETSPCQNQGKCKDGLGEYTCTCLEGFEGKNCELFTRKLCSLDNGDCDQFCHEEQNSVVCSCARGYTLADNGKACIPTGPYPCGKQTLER
Sequence of Coagulation factor X (P00742 235-488 limits assumed): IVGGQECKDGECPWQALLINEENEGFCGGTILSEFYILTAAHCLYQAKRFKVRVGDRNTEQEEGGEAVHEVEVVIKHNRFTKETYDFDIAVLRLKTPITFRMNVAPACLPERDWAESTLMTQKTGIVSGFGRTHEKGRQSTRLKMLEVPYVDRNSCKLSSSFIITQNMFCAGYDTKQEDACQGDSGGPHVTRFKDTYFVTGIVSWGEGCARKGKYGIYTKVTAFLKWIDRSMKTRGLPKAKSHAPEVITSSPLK

Sequence of Integrin alpha-IIb/beta-3 (P05106 27-788 limits assumed): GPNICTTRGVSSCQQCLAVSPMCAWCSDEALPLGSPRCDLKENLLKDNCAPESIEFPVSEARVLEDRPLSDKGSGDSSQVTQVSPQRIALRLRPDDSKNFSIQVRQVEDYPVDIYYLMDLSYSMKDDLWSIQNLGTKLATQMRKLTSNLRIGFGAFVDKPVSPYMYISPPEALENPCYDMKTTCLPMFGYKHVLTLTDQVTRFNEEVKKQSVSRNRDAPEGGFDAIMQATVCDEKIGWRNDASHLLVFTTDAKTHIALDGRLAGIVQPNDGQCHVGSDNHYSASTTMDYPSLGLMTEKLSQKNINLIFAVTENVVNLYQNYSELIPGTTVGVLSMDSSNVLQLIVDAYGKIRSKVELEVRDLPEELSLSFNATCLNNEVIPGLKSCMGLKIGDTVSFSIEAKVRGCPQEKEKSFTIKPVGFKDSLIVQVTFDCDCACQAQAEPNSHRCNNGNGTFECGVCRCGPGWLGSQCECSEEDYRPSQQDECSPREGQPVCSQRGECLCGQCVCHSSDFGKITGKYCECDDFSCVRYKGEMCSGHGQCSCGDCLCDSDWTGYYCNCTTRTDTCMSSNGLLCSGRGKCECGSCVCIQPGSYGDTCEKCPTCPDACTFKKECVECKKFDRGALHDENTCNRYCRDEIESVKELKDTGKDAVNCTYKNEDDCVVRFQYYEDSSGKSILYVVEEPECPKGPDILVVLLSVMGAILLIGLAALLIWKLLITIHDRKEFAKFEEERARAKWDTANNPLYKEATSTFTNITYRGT
Sequence of Integrin alpha-IIb/beta-3 (P08514 32-887 limits assumed): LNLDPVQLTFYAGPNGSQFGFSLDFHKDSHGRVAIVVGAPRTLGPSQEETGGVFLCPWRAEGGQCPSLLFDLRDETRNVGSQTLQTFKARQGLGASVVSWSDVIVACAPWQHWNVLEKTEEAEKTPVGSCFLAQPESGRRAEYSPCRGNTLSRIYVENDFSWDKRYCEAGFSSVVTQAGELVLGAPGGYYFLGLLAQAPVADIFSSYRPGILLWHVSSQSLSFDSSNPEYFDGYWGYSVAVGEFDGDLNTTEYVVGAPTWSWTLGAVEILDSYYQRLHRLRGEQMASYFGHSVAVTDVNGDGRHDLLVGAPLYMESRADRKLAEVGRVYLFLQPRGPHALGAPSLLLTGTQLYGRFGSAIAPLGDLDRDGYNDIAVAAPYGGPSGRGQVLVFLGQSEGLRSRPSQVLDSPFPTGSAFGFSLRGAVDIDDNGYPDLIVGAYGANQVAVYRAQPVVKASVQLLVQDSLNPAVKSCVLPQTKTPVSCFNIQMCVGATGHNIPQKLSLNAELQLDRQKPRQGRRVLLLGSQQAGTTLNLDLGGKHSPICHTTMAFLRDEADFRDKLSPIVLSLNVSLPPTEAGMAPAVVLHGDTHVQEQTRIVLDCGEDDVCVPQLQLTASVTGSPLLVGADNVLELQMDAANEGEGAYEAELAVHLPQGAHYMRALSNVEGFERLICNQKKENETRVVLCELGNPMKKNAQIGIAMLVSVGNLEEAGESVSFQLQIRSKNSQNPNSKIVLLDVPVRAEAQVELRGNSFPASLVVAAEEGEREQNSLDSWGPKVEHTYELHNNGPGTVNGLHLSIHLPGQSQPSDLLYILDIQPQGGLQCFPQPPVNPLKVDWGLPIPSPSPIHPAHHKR
Sequence of Integrin alpha-IIb/beta-3 (P08514 891-1039 limits assumed): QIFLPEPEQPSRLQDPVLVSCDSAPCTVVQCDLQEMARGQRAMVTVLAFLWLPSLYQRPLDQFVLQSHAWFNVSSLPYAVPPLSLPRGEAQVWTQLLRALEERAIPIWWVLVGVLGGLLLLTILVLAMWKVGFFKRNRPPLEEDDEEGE

With `CCOC(=O)C1CCCCN1c1ccc(N2C[C@H](CNC(=O)c3cnc(N)s3)OC2=O)cc1.O=C(O)C(F)(F)F` (stereo partly specified), the IC50 (in general, the concentration that inhibits the measured activity by half) in test [1] is over 300 µM. The Ki (as a rule, a measure of affinity in units of concentration, obtained from inhibition or displacement) is over 100 µM in test [2], over 100 µM in test [3] and 28.7 µM in test [4].

With `O=C(NC[C@@H]1CN(c2ccc(N3CCC(C(=O)O)CC3)cc2)C(=O)O1)c1ccc(Cl)s1`, the IC50 in test [1] is over 300 µM.

Turning to `O=C(NC[C@H]1CN(c2ccc(N3CCC(C(=O)O)CC3)cc2)C(=O)O1)c1ccc(-c2noc(=O)[nH]2)cc1`, in test [1], the IC50 was 16 µM. For the same compound, the Ki in test [2], in test [3] and in test [4] was over 100 µM each time.

In test [1], `CC(=O)O.N=C(N)c1ccc(C(=O)NC[C@H]2CN(c3ccc(N4CCC(C(=O)O)CC4)cc3)C(=O)O2)cc1` gave an IC50 of 12 µM. In addition, the Ki in test [2] is 8.95 µM; in test [3] it was over 100 µM; in test [4], 43 µM.

In test [1], `Nc1cc(C(=O)NC[C@H]2CN(c3ccc(N4CCC(C(=O)O)CC4)cc3)C(=O)O2)ccc1Cl` registered an IC50 of 25.8 µM. Further, the Ki in test [2] is over 100 µM; in test [3] it was over 100 µM; in test [4], 37 µM.

In turn, `CCOC(=O)C1CCN(c2ccc(N3C[C@@H](CNC(=O)c4ccc(Cl)c(N)c4)OC3=O)cc2)CC1` had an IC50 in test [1] of over 300 µM. Also, the Ki was over 100 µM in test [2], over 100 µM in test [3] and 82.3 µM in test [4].

`CCOC(=O)C1CCN(c2ccc(N3C[C@H](CNC(=O)c4ccc(Cl)c(N)c4)OC3=O)cc2)CC1` showed an IC50 in test [1] of over 300 µM. For the same compound, the Ki is over 100 µM in test [2], over 100 µM in test [3] and 10.8 µM in test [4].

As for `CCOC(=O)C1CCN(c2ccc(N3C[C@@H](CNC(=O)c4cnc(N)s4)OC3=O)cc2)CC1.O=C(O)C(F)(F)F`, the IC50 in test [1] was over 300 µM. In addition, the figures for the Ki in test [2], in test [3] and in test [4] were over 100 µM, over 100 µM and 111 µM, respectively.

As to `CC(=O)O.CCOC(=O)C1CCN(c2ccc(N3C[C@@H](CNCc4ccc(C(=N)N)cc4)OC3=O)cc2)CC1`, the 50% inhibitory concentration (IC50) in test [1] worked out at 35 µM. The Ki was 6.59 µM in test [2], over 100 µM in test [3] and 25.6 µM in test [4].

`CC(=O)O.N=C(N)c1ccc(C(=O)NC[C@@H]2CN(c3ccc(N4CCC(C(=O)O)CC4)cc3)C(=O)O2)cc1` registered an IC50 in test [1] of 4.7 µM. In addition, the Ki is 3.79 µM in test [2], over 100 µM in test [3] and 62.9 µM in test [4].

In turn, `CCOC(=O)C1CCN(c2ccc(N3C[C@H](CNC(=O)c4cnc(N)s4)OC3=O)cc2)C(=O)C1.O=C(O)C(F)(F)F` (stereo partly specified) gave an IC50 in test [1] of over 300 µM. For the same compound, the inhibitory constant (Ki) in test [2] is over 100 µM; in test [3], over 100 µM; in test [4] it was 38.2 µM.

In test [1], `O=C(O)C1CCN(c2ccc(N3C[C@H](CNCc4ccc(-c5noc(=O)[nH]5)cc4)OC3=O)cc2)CC1` yielded an IC50 of 0.89 µM. Moreover, the inhibition constant Ki in test [2], in test [3] and in test [4] was over 100 µM in each case.

Take `CCOC(=O)C1CCCN(c2ccc(N3C[C@H](CNC(=O)c4cnc(N)s4)OC3=O)cc2)C1.O=C(O)C(F)(F)F` (stereo partly specified): the concentration for half-maximal inhibition (IC50) in test [1] is over 300 µM. Also, the Ki in test [2] was over 100 µM; in test [3], over 100 µM; in test [4], 49.3 µM.

As to `CC(=O)O.CCOC(=O)C1CCN(c2ccc(N3C[C@@H](CNC(=O)c4ccc(C(=N)N)cc4)OC3=O)cc2)CC1`, the IC50 in test [1] was determined as 96 µM. For the same compound, the inhibitory constant (Ki) was 3.06 µM in test [2], over 100 µM in test [3] and over 100 µM in test [4].

In test [1], `O=C(NC[C@@H]1CN(c2ccc(N3CCC(C(=O)O)CC3)cc2)C(=O)O1)c1ccc(-c2noc(=O)[nH]2)cc1` had an IC50 of 0.87 µM. In addition, the Ki in test [2], in test [3] and in test [4] was over 100 µM throughout.

In the case of `O=C(NC[C@H]1CN(c2ccc(N3CCC(C(=O)O)CC3)cc2)C(=O)O1)c1ccc(Cl)c(-c2noc(=O)[nH]2)c1`, the IC50 in test [1] came out at 15.3 µM. Further, the inhibition constant (Ki) in test [2] was over 100 µM; in test [3] it was over 100 µM; in test [4] it was 89.7 µM.

For `O=C(NC[C@H]1CN(c2ccc(N3CCC(C(=O)O)CC3)cc2)C(=O)O1)c1ccc(Cl)s1`, the IC50 in test [1] is over 300 µM.

`CC(=O)O.N=C(N)c1ccc(CNC[C@H]2CN(c3ccc(N4CCC(C(=O)O)CC4)cc3)C(=O)O2)cc1`: the IC50 in test [1] was determined as 2.2 µM. The results for the inhibitory constant (Ki) in test [2], in test [3] and in test [4] were 17.8 µM, 53 µM and 54.1 µM, respectively.

`CCOC(=O)C1(C)CCCN(c2ccc(N3C[C@H](CNC(=O)c4cnc(N)s4)OC3=O)cc2)C1=O.O=C(O)C(F)(F)F` (stereo partly specified) yielded an IC50 in test [1] of over 300 µM. In addition, the Ki in test [2] was over 100 µM; in test [3] it was over 100 µM; in test [4], 55.6 µM.

Consider `Nc1ncc(C(=O)NC[C@H]2CN(c3ccc(N4CCCC(C(=O)O)C4)cc3)C(=O)O2)s1.O=C(O)C(F)(F)F` (stereo partly specified), for which the IC50 in test [1] was over 300 µM. Further, the Ki in test [2] was over 100 µM; in test [3], over 100 µM; in test [4], 47.5 µM.

For the compound `CCOC(=O)C1CCN(c2ccc(N3C[C@H](CNC(=O)c4cnc(N)s4)OC3=O)cc2)CC1.O=C(O)C(F)(F)F`, in test [1], the half-inhibitory concentration (IC50) is over 300 µM. For the same compound, the Ki in test [2] is over 100 µM; in test [3] it was over 100 µM; in test [4] it was 54.4 µM.

On to `CC1(C(=O)O)CCCN(c2ccc(N3C[C@H](CNC(=O)c4cnc(N)s4)OC3=O)cc2)C1=O.O=C(O)C(F)(F)F` (stereo partly specified), for which, in test [1], the IC50 was over 300 µM. The Ki in test [2] is over 100 µM; in test [3] it was over 100 µM; in test [4], 11.2 µM.

As for `Nc1ncc(C(=O)NC[C@@H]2CN(c3ccc(N4CCC(C(=O)O)CC4)cc3)C(=O)O2)s1.O=C(O)C(F)(F)F`, in test [1], the IC50 was 16.8 µM. For the same compound, the results for the Ki in test [2], in test [3] and in test [4] were over 100 µM, over 100 µM and 88.2 µM, respectively.

In turn, `CC(=O)O.CCOC(=O)C1CCN(c2ccc(N3C[C@H](CNCc4ccc(C(=N)N)cc4)OC3=O)cc2)CC1` showed an IC50 in test [1] of 55 µM. The Ki in test [2] is 2.17 µM; in test [3], over 100 µM; in test [4], 34.3 µM.

`O=C(O)C1CCN(c2ccc(N3C[C@@H](CNCc4ccc(-c5noc(=O)[nH]5)cc4)OC3=O)cc2)CC1`: the IC50 in test [1] amounted to 0.26 µM. Moreover, the inhibitory constant (Ki) in test [2] is over 100 µM; in test [3], over 100 µM; in test [4], 94.8 µM.

In the case of `Nc1cc(C(=O)NC[C@@H]2CN(c3ccc(N4CCC(C(=O)O)CC4)cc3)C(=O)O2)ccc1Cl`, the IC50 in test [1] stood at 12.8 µM. In addition, the inhibitory constant (Ki) is over 100 µM in test [2], over 100 µM in test [3] and 57.7 µM in test [4].

In turn, `CC(=O)O.CCOC(=O)C1CCN(c2ccc(N3C[C@H](CNC(=O)c4ccc(C(=N)N)cc4)OC3=O)cc2)CC1` returned an IC50 in test [1] of 14 µM. Further, the Ki in test [2] is 5.65 µM; in test [3], over 100 µM; in test [4], over 100 µM.

Consider `Nc1ncc(C(=O)NC[C@H]2CN(c3ccc(N4CCC(C(=O)O)CC4)cc3)C(=O)O2)s1.O=C(O)C(F)(F)F`, for which, in test [1], the IC50 was found to be 78.4 µM. The inhibition constant Ki is over 100 µM in test [2], over 100 µM in test [3] and 48.8 µM in test [4].
